High-throughput results from PubChem BioAssay.
Hits are enriched below; roughly 2.9% of the tested compounds scored in any of these assays.
APOBEC3G inh = APOBEC3G DNA deaminase inhibitors, primary screen, biochemical, fluorescence, single-stranded DNA substrate, uHTS | DNA dC->dU-editing enzyme APOBEC-3G (Homo sapiens), Q9HC16 | recombinant A3G, ssDNA deamination FAM/TAMRA fluorescence | inhibition, % at 20 µM | 330,000 compounds, 0.28% hits | AID 493012, 2011;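 active means inhibition of at least 40% at 20 µM, with no more than 30% in the related APOBEC3A deaminase screen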;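 further: plate controls were DMSO wells with A3G for no effect and wells lacking A3G enzyme for full effect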
Target sequence (Q9HC16 whole entry, looked up): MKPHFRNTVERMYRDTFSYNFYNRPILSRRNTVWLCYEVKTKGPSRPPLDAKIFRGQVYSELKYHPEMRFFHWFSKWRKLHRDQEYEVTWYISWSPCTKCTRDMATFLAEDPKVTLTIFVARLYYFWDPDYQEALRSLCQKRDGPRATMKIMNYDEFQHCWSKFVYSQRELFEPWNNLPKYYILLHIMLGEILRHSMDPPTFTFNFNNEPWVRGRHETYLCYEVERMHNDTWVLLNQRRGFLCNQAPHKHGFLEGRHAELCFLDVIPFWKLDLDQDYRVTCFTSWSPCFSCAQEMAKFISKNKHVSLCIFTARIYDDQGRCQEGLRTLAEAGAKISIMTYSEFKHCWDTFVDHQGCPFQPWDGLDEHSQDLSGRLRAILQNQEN
A3A deaminase = APOBEC3A ssDNA deaminase inhibitors, primary screen, selectivity assay for APOBEC3G inhibitor project, biochemical, FAM/TAMRA oligo cleavage fluorescence | AID 493011, 2011 | inhibition, % at 20 µM | recombinant A3A, FAM/TAMRA ssDNA deamination fluorescence | DNA dC->dU-editing enzyme APOBEC-3A (Homo sapiens), P31941 | 330,000 compounds, 0.41% hits;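 active means at least 40% inhibition at 20 µM here, with at most 30% in a related deaminase screen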;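 further: plate controls were A3A with DMSO for no effect and wells lacking A3A enzyme for full effect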
Target sequence (P31941 whole entry, looked up): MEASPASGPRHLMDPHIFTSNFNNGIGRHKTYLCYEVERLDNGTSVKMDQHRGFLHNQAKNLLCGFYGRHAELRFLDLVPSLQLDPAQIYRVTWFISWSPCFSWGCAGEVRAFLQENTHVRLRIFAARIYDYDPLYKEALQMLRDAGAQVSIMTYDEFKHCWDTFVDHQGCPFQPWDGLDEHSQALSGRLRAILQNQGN
HCV core dimer = inhibitors of HCV core protein dimerization, primary screen, biochemical, TR-FRET, high-throughput | 300,000 compounds, 0.33% hits | AID 1899, 2009 | inhibition, % at 5 µM | TR-FRET GST/Flag-core106 dimerization, 1536-well;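 active means inhibition above the mean of all tested compounds plus 3 SD, set per screening campaign, cut at about 45% in these data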
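Assay system: GST-tagged and Flag-tagged HCV core protein residues 1-106 / Times: compound-protein-antibody incubation 4 h at 22.5 °C / Signal: time-resolved FRET, ex 340 nm, em 617 and 671 nm / Evaluation: % inhibition based on acceptor/donor emission ratio / Benchmarks: wells lacking GST-core106 and wells with excess unlabelled core106 / Repeats: singlicate, one well per compound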
ABHD5 PLIN5 PPI = ABHD5-PLIN5 interaction inhibitors, primary screen, cell lysate, split luciferase complementation, luminescence | Perilipin-5 (Homo sapiens) + 1-acylglycerol-3-phosphate O-acyltransferase ABHD5 (Homo … | Split G. princeps luciferase complementation, 4 h | inhibition, % at 4 µM | 360,000 compounds, 0.78% hits | AID 602281, 2012;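 active means inhibition above the mean inhibition across every tested compound plus 3 SD, cut at about 22% in these data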;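 further: 0% = DMSO only wells and the 100% control is not disclosed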
NS3 helicase inh = inhibitors of HCV NS3 helicase, primary screen, biochemical, Cy5 molecular beacon fluorescence; 290,000 compounds, 0.56% hits; inhibition, % at 10.9 µM; Hepatitis C virus NS3 helicase; NS3 helicase DNA unwinding;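 active means inhibition above the mean of all tested compounds plus 3 SD, set per campaign, cut at about 35% in these data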;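 further: 0% = DMSO wells and 100% = thioflavine S control wells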
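Measured by: Cy5 fluorescence, 0 and 60 min reads / Assay system: NS3 helicase fragment of HCV / Control set: low DMSO, high thioflavine S at 110 µM / Times: 1 h reaction at 25 °C, ATP-initiated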
PRMT1 inh = PRMT1 methyltransferase inhibitors, primary screen, biochemical, fluorescence polarization. recombinant PRMT1, activity-based probe fluorescence polarization. 370,000 compounds, 1.3% hits. Protein arginine N-methyltransferase 1 (Homo sapiens), Q99873. inhibition, % at 2.79 µM;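 active means inhibition above about 21% made by adding two undisclosed values, limit read from the data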
PRMT1 inh conf = PRMT1 methyltransferase inhibitors, confirmation, biochemical, fluorescence polarization, triplicate. shares compounds with PRMT1 inh. 3,300 compounds, 42% hits. inhibition, % at 2.79 µM. recombinant His-PRMT1, activity-based probe fluorescence polarization;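 active means mean inhibition across replicates above the hit cutoff derived for the earlier primary screen, cut at about 22% in these data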
Starred values were filed as active, the others as inactive; . = no result shown.

SMILES	APOBEC3G inh	A3A deaminase	HCV core dimer	ABHD5 PLIN5 PPI	NS3 helicase inh	PRMT1 inh	PRMT1 inh conf
CCNc1sc(C(=O)c2cccs2)c(N)c1C#N	-6	-4	-5	6	-4	29*	11
Cc1ccccc1NC(=O)CSCC(=O)Nc1ccccc1C	-5	-2	1	9	-2	3	.
CCOC(=O)Cc1cc(=O)n2[nH]c(-c3ccc(Cl)cc3)cc2n1	4	-1	-2	8	10	0	.
COC(OC)c1nc(SCC(=O)Nc2cccc(Cl)c2)ncc1C(=O)O	-7	-5	5	-1	9	27*	3
O=C1CCCC2=C1C(c1ccc(Br)cc1)c1c([nH]c(=S)[nH]c1=O)N2 (centres undefined)	3	-2	-2	-16	20	49*	38*
COCCNC(=O)C1CCCN(C(=O)c2csc3ccccc23)CC1 (centres undefined)	.	.	.	3	.	0	.
COc1cc(C(=O)OCC(=O)c2cc(C)n(CC3CCCO3)c2C)ccc1OCC(=O)N1CCOCC1 (centres undefined)	-6	2	1	4	.	3	.
Cc1cc(C)cc(N2C(=O)CC(Sc3ncn[nH]3)C2=O)c1 (centres undefined)	41*	-2	12	6	28	29*	43*
Cc1cc(C)c(NC(=O)/C=C\C(=O)O)c([N+](=O)[O-])c1	3	2	-6	6	-4	81*	37*
O=C(O)CCc1ccc(-c2cccs2)n1-c1ccc(C(=O)O)cc1	8	6	-3	21	17	37*	10
N#Cc1ccc(S(=O)(=O)N2CCCc3nc(-c4ccccc4)ccc32)cc1	.	.	.	.	.	-1	.
O=c1oc2cc(O)ccc2cc1-c1nc2ccccc2o1	.	.	.	-17	.	71*	68*
O=C(NCc1ccco1)c1cc2cc(Br)ccc2o1	28	5	10	1	3	31*	25*
O=C(NCCN1CCN(Cc2ccccc2)CC1)C1c2ccccc2C(=O)N2CCc3ccccc3C12 (centres undefined)	-2	-1	5	2	-9	2	.
CC(=O)c1cccc(-n2c(CCC(=O)O)ccc2-c2cccs2)c1	8	-4	3	20	18	68*	16
O=C(/C=C\c1ccccc1[N+](=O)[O-])Nc1ccccc1	-6	-1	-1	0	-2	6	.
CC(=O)c1ccc(NC(=O)Cc2cccs2)cc1	4	20	35	0	18	1	.
CCOC(=O)c1c(C)nc(SCC(N)=O)c(C#N)c1-c1ccccc1	-2	3	-15	1	-11	35*	-5
CC(=NNC(=S)N1CCN(C2CCCCCC2)CC1)c1ccccn1	.	.	.	-21	.	1	.
O=C1CSC(c2ccc([N+](=O)[O-])cc2)N1c1ccc(O)cc1 (centres undefined)	0	2	-11	-4	0	-2	.
COc1ccc(N/C=C2\CCc3ccccc3C2=O)cc1	8	-4	-6	-13	16	59*	44*
COc1ccc(-c2nc3c(s2)CN(S(C)(=O)=O)CC3)cc1OC	.	.	.	2	0	35*	4
CC1(C)CC(=O)C2=C(C1)Nc1[nH]c(=S)[nH]c(=O)c1C2c1ccccc1 (centres undefined)	11	9	2	-2	23	66*	6
CCOC(=O)/C=C(\C)Sc1cc(=O)oc2ccccc12	-3	0	4	0	-2	0	.
Cc1ccc2[nH]c(=O)c(CN(CCc3ccccc3)C(c3nnnn3Cc3ccco3)C(C)C)cc2c1 (centres undefined)	0	6	16	9	21	27*	12
SMILES	APOBEC3G inh	A3A deaminase	HCV core dimer	ABHD5 PLIN5 PPI	NS3 helicase inh	PRMT1 inh	PRMT1 inh conf
S=c1[nH]nc(-c2cc(-c3ccccc3)n[nH]2)n1/N=C/C=C/c1ccccc1	20	-7	5	-6	9	3	.
Cc1nn(C)c(C)c1C(C)NC(=O)c1cc(COc2ccc(F)c(F)c2)on1 (centres undefined)	-5	-4	0	1	-6	1	.
O=C(Nc1nccs1)C(Br)C(Br)c1ccccc1 (centres undefined)	-2	4	6	15	9	65*	59*
c1ccc(Cc2nnc3sc(-c4cccs4)nn23)cc1	20	3	7	-4	-1	6	.
CN(Cc1ccco1)S(=O)(=O)c1nnc(NC(=O)c2cccc(Cl)c2)s1	3	3	16	20	0	10	.
CC1(C)Cc2c(C#N)c(N)sc(=S)c2CS1	19	-2	9	-17	18	31*	41*
CCCCCCn1c(=O)[nH]c2nc3cc(N)c(C)cc3nc2c1=O	.	.	.	-21	45*	132*	123*
Nc1[nH]c(C(=O)c2ccccc2)c(-c2ccc3ccccc3c2)c1C(=O)NCc1ccc(F)cc1	.	.	.	.	.	3	.
CCc1nc2ccc(C(=O)Nc3cc(-c4ccccc4)ccc3OC)cn2c1N(CCN(C)C)CC1CC1	.	.	.	8	.	1	.
O=S(=O)(Nc1ncnc2sc3c(c12)CCC3)c1ccc2ccccc2c1	-4	-14	17	5	1	1	.
CC(C)CN1C(=O)[C@]2(CC(=O)N(C)C2c2ccccc2)c2cc(-n3cc(C4=CCCCC4)nn3)ccc21 (some centres undefined)	.	.	.	.	.	0	.
CCOc1ccc(N=c2scc(-c3ccc(OC)cc3)n2CCO)cc1	-6	-3	-3	0	-14	26*	-1
Cc1nnsc1S(=O)c1ccc(Cl)cc1 (centres undefined)	-7	-5	1	5	1	3	.
N#Cc1ccc(OCCCN2CCC(C(O)(c3ccccc3)c3ccccc3)CC2)cc1	.	.	.	.	.	-1	.
C[C@@H]1CN([C@H](C)CO)C(=O)c2cc(NS(=O)(=O)c3ccccc3)ccc2O[C@@H](C)CCCCO[C@@H]1CN(C)Cc1ccc(Cl)c(Cl)c1	.	.	.	.	.	4	.
O=C(CSc1nc2ccccc2s1)Nc1cc(C(=O)O)cc(C(=O)O)c1	9	2	4	1	7	42*	58*
CC1OC(C(C)(C)C)Cc2[nH][nH]c(=O)c21 (centres undefined)	.	.	.	0	.	0	.
